Source: PubChem (several laboratories)
Sampled rows, rich in hits. Any-hit rate of the full collection: about 3.5%.
PREPL inh = human PREPL enzyme inhibition; Q4J6C6; recombinant PREPL, fluorescence polarization activity-based probe; inhibition, % at 5.96 µM; 320,000 tested, 0.68% active; AID 2751; in the data active means inhibition above about 43%;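 further: 0% = enzyme with DMSO and 100% = wells lacking enzyme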
PAFAH1B2 FP inh = PAFAH1B2 (human) inhibition | 340,000 tested, 1.2% active | AID 492953 | P68402 | inhibition, % at 3.39 µM | recombinant PAFAH1B2, FP-rhodamine activity probe, fluorescence polarization;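 active means inhibition above the mean of all tested compounds plus 3 SD, cut at about 24% in these data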;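 further: 0% = enzyme with DMSO and 100% = wells lacking PAFAH1B2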
pPAFAH inh = inhibitors of human plasma PAF acetylhydrolase (pPAFAH); inhibition, % at 3.39 µM; recombinant pPAFAH, FP-rhodamine probe fluorescence polarization; Q13093; 330,000 tested, 1.5% active;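 active means inhibition above the mean inhibition across the screen plus 3 SD, cut at about 25% in these data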;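 further: inhibitors block binding of the rhodamine activity-based probe so polarization drops; 0% = enzyme with DMSO and 100% = wells lacking pPAFAH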
Apaf-1 inh = human Apaf-1 inhibition; inhibition, % at 20 µM; O14727; 330,000 tested, 0.71% active; reconstituted apoptosome caspase-3 activity, DEVD-Rh110 fluorescence; active means inhibition of at least 40% at 20 µM;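 further: plate controls were DMSO wells for no effect and DEVD-CHO caspase inhibitor wells for full effect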
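Material: reconstituted apoptosome with Apaf-1, cytochrome c, caspase-9, procaspase-3, dATP / Buffer or medium: pH 7.5 Hepes buffer with CHAPS, BSA, DTT / Also added: cytochrome c with DEVD-Rh110 / Schedule: compound with Apaf-1, dATP, procaspase-3 30 min, then 50 min reaction, room temperature / Technique: rhodamine 110 fluorescence at Ex 480/Em 540 nm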
PAFAH1B3 inh = inhibitors of human PAFAH1B3. inhibition, % at 3.39 µM. recombinant PAFAH1B3, FP-rhodamine probe, fluorescence polarization. 340,000 tested, 0.28% active. Q15102;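 active means inhibition above the screen-wide average of all tested compounds plus 3 SD, cut at about 25% in these data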;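 further: 0% = enzyme with DMSO only and 100% = wells lacking PAFAH1B3 protein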
PAFAH2 FP inh = inhibitors of human PAFAH2 | Q99487 | recombinant PAFAH2, FP-rhodamine activity probe, fluorescence polarization | inhibition, % at 3.39 µM | 340,000 tested, 0.99% active;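 active means inhibition above the mean over all tested compounds plus 3 SD, cut at about 30% in these data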;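 further: inhibitors block probe labeling of enzyme so polarization drops; 0% = enzyme with DMSO and 100% = wells lacking PAFAH2 protein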
Apaf-1 inh conf = Apaf-1 inhibition, single-dose confirmed | inhibition, % at 20 µM | 1,800 tested, 25% active | AID 504614 | shares compounds with Apaf-1 inh | reconstituted apoptosome, caspase-3 DEVD-Rh110 fluorescence;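 active means mean inhibition of at least 40% at 20 µM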;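 further: plate controls were DMSO wells for no effect and DEVD-CHO caspase inhibitor control wells for full effect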
Rh110 quench = interferes with Rh110 fluorescence, flagging false Apaf-1 inhibitors; Rh110 fluorescence interference, quenched caspase reaction; 1,800 tested, under 10 active; activation (fluorescence interference), % at 20 µM; shares compounds with Apaf-1 inh; AID 504615;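 active means signal rise of 40% or more at 20 µM, treated as a fluorescence artifact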
Apaf1 inh interf = counter-screen for Apaf-1 inhibitors: fluorescence interference, dose response. shares compounds with Apaf-1 inh. fluorescence interference counterscreen, Apaf-1 assay format. IC50, µM. 460 tested, under 10 active; call rule not given here
The depositor's hits bear a star; . = no result shown.

SMILES | PREPL inh | PAFAH1B2 FP inh | pPAFAH inh | Apaf-1 inh | PAFAH1B3 inh | PAFAH2 FP inh | Apaf-1 inh conf | Rh110 quench | others
O=C1C(=Cc2ccco2)C(=O)c2ccccc21 | 26 | 4 | 28* | 44* | 8 | 7 | 10 | 2
O=C(Nc1ccc(S(=O)(=O)N2CCCCC2)cc1)c1ccco1 | 3 | 2 | 5 | -3 | -5 | 5 | . | .
CC/C(=C(\c1ccccc1)c1ccc(OCCN(C)C)cc1)c1ccccc1 | 4 | 13 | 0 | 72* | 16 | 8 | 25 | 8
Oc1ccc(/C=N/N2CCCCC2)c(O)c1O | 18 | 5 | 21 | 70* | 18 | 15 | 19 | 3
CC/C(=C(\c1ccc(O)cc1)c1ccc(OCCN(C)C)cc1)c1ccccc1 | 11 | 6 | 6 | 65* | 6 | 18 | 28 | 13
O=C(NC1CC2CCCC(C1)N2S(=O)(=O)c1ccccc1)c1ccco1 (centres undefined) | 7 | 2 | -1 | 42* | 1 | 0 | 2 | 5
C/C(=C\C(=S)Nc1ccccc1)Nc1cccc2ccccc12 | 11 | 3 | -2 | 97* | -3 | -1 | 22 | 9
COc1cc(/C=C(\C#N)C(=O)NCCc2ccccc2)cc(OC)c1O | 4 | 6 | 2 | -6 | 8 | 3 | . | .
CCn1c(COc2ccc3ccccc3c2C)nnc1SCC(=O)Nc1cccc(C(=O)O)c1 | -45 | 4 | -1 | 9 | -2 | 4 | . | .
CCCN(CC(=O)Nc1ccccc1OC)C(=O)CSc1ccc(Br)cc1C | 6 | 4 | 0 | 57* | -3 | 2 | 40* | 4 | Apaf1 inh interf=>100
Cc1ccc(-c2nnc(CSc3nnc(COc4cccc5ccccc45)n3-c3ccccc3)o2)cc1 | -35 | 0 | 2 | 44* | -5 | -11 | 47* | -3 | Apaf1 inh interf=>100
COCc1[nH]nc2c1C(c1ccc(OC)cc1)C(C#N)=C(N)O2 (centres undefined) | 18 | 4 | 1 | 0 | 1 | 4 | . | .
COc1ccc2sc(-c3ccccc3OC)c(-c3ccc(OCCN(C)C)cc3)c2c1 | . | 1 | 1 | 65* | 2 | -1 | 18 | 13
COc1ccc(S(=O)(=O)NCC(=O)N(CC(=O)NCC2CCCO2)c2cc(C)ccc2C)cc1 (centres undefined) | 9 | 10 | 4 | -2 | 4 | -4 | . | .
Cc1ccc(C)c(S(=O)(=O)N2CCCOC2CNC(=O)C(=O)NCc2cccnc2)c1 (centres undefined) | -9 | 1 | 10 | -4 | 3 | -2 | . | .
O=C(CCn1c2c(c3ccccc31)CCCC2)NNC(=O)c1ccc(Cl)c([N+](=O)[O-])c1 | 11 | 2 | 4 | 89* | 15 | 3 | 87* | 8 | Apaf1 inh interf=>100
Cc1cc(C)c2nc(NNC(=O)c3ccc(S(=O)(=O)N4CC(C)CC(C)C4)cc3)sc2c1 (centres undefined) | 4 | 17 | 19 | 1 | 8 | 8 | . | .
CCn1cc(Cl)c(C(=O)Nc2cccc(CN3CCOCC3)c2)n1 | . | 6 | . | -7 | 1 | -3 | . | .
CN(C)CCNC(=O)c1ccc(COc2ccc(Cl)cc2Cl)cc1 | -77 | 6 | 4 | 46* | 6 | 6 | 5 | 3
CCCCCc1ccc(OCCC[n+]2ccccc2)c(CCCCC)c1 | 16 | 2 | 3 | 66* | 3 | 11 | 40* | 14 | Apaf1 inh interf=>100
CCOc1cc(CNc2ccc3cn[nH]c3c2)ccc1OC | 13 | 6 | 0 | 85* | 7 | 1 | 49* | -2 | Apaf1 inh interf=>100
Cc1ccc(NC(=O)COC(=O)CN2C(=O)C3CCCCC3C2=O)cc1C (centres undefined) | 7 | 2 | -1 | 1 | 9 | 1 | . | .
COc1ccc2c(-c3ccc(OCCN4CCCCC4)cc3)c(-c3ccccc3OC)sc2c1 | . | 4 | 5 | 60* | 1 | 5 | 9 | 11
Cc1ccc(N2C(=O)C3C4C=CC(C4)C3C2=O)cc1C (centres undefined) | 15 | 1 | 1 | -9 | 8 | -2 | . | .
COc1ccc(NC(=O)[C@@H](NC(=O)N2C[C@H]3C[C@@H](C2)c2cccc(=O)n2C3)C(C)C)cc1OC | 7 | 4 | 0 | 62* | 18 | -1 | 7 | 1
SMILES | PREPL inh | PAFAH1B2 FP inh | pPAFAH inh | Apaf-1 inh | PAFAH1B3 inh | PAFAH2 FP inh | Apaf-1 inh conf | Rh110 quench | others
Cc1cc(C2(O)C(=O)Nc3ccccc32)ccc1F (centres undefined) | 6 | 3 | 5 | -2 | 3 | 1 | . | .
CCS(=O)(=O)c1ccc(O)c(NC(=O)CCCC(=O)O)c1 | 6 | -1 | 3 | -8 | -5 | 4 | . | .
CC1=NN(c2ccc(C)cc2C)C(=O)C1C(c1ccccc1O)C1C(=O)N(c2ccc(C)cc2C)N=C1C (centres undefined) | -5 | -3 | 3 | 97* | 3 | 9 | 23 | -2
CC1=C(CC(=O)c2ccccc2)C(=O)c2ccccc2C1=O | 12 | 8 | 7 | 45* | 22 | 9 | 40* | 8 | Apaf1 inh interf=>100
CCOc1ccc(NC(=O)CN(C)C(=O)c2ccc(COc3ccccc3)cc2)cc1OCC | 20 | -2 | 4 | 48* | 2 | 6 | 40* | 4 | Apaf1 inh interf=>100
CCC1Nc2ncnc(N3CCN(c4ccccc4)CC3)c2N(Cc2ccccc2)C1=O (centres undefined) | 8 | 5 | 3 | 60* | -5 | 4 | 29 | 14
CCc1nnc(SCC(=O)NCCC2=CCCCC2)nc1CC | 6 | 1 | 3 | 4 | -10 | -6 | . | .
COCCNC(=O)CN(c1cccc(OC)c1)S(=O)(=O)c1ccc(C)cc1 | 3 | -1 | 7 | 57* | 12 | 3 | 16 | 0
O=C(COC(=O)/C=C/c1cccc(Cl)c1)Nc1cccc(S(=O)(=O)NC2=NCCC2)c1 | 17 | 1 | 0 | 4 | -2 | 25 | . | .
C=CC[C@@H](Cc1ccc(F)cc1)C(=O)OC[C@@H]1CCCN1C(=O)[C@@H](CC=C)CC(=O)N[C@@H](CO)Cc1ccccc1 | 26 | 10 | 1 | 40* | -5 | 0 | 18 | 11
CCN1CCCC1Cn1cnc2c([nH]c3ccc(OC)cc32)c1=O (centres undefined) | 1 | 0 | 1 | -18 | 2 | 12 | . | .
Nc1ccc(Br)c2cccnc12 | 14 | -1 | 10 | 85* | 8 | 9 | 46* | -1 | Apaf1 inh interf=>100
Cn1c(NC(=O)c2ccc(Cl)s2)cc(=O)n(C)c1=O | -18 | 5 | 0 | 66* | 7 | -9 | 10 | -3
